Reference: ChEMBL document CHEMBL3585256, “Triphenylphosphonium Cations of the Diterpenoid Isosteviol: Synthesis and Antimitotic Activity in a Sea Urchin Embryo Model” (J Nat Prod, 2015)
The source made the active and inactive calls.

Columns and labels:
Paracentrotus lividus [1] = experiment: Antimitotic activity against sea urichin L embryo model assessed as cleavage alteration after 2.5 to 5.5 hrs of fertilization by sea urichin embryo assay; format: functional
Paracentrotus lividus [2] = experiment: Antimitotic activity against sea urichin L embryo model assessed as full mitotic arrest by sea urichin embryo assay; format: functional
Paracentrotus lividus [3] = experiment: Antimitotic activity against sea urichin L embryo model assessed as embryo spinning by sea urichin embryo assay; format: functional
Paracentrotus lividus [4] = experiment: Antimitotic activity against sea urichin L embryo model assessed as inhibition of skeletal spiculae growth by sea urichin embryo assay; format: functional
Method in brief: (§1)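 Hatched free-swimming blastulae (8−9 h postfertilization) exposed to compound and followed to four-arm pluteus (34−36 h). Scored for spicule growth inhibition or arrest at late gastrula. Gametes obtained by intracoelomic 0.5 M KCl; embryos grown in filtered seawater at room temperature with paddle stirring, monolayer up to 2000 embryos/mL. Stocks in DMSO diluted with EtOH, or in water.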

Paracentrotus lividus [5] = experiment: Antimitotic activity against sea urichin L embryo model assessed as death of embryo at hatched blastula stage by sea urichin embryo assay; format: functional
Paracentrotus lividus [6] = experiment: Induction of mitotic spindle defects in sea urichin L embryo model assessed as aberrant mitotic spindles by conventional light microscopy; format: functional, organism-based
Method in brief: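 Eggs exposed 8−15 min postfertilization, incubated at 21 °C. Mitotic apparatus examined by light microscopy at 1 h (first cleavage anaphase) and 2.5 h postfertilization, scored for aberrant, multipolar or absent spindles.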

Paracentrotus lividus [7] = experiment: Induction of mitotic spindle defects in sea urichin L embryo model assessed as formation of aberrant mitotic spindles at 2 uM by conventional light microscopy
Paracentrotus lividus [8] = experiment: Toxicity in sea urichin L embryo assessed as development up to 4 uM; format: organism-based; settings: in vivo
Method in brief: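 Fertilized eggs exposed 8−15 min postfertilization to 2-fold decreasing concentrations, with cleavage alteration or arrest scored at 2.5−5.5 h. Effective threshold concentration defined as the lowest giving 100% cleavage alteration and embryo death before hatching, with no effect at 2-fold lower. Final DMSO ≤0.05% and EtOH ≤1%. Run in duplicate.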

HL-60 = experiment: Cytotoxicity against human HL60 cells by MTT assay; format: functional, cell-based
MOLT-4 = experiment: Cytotoxicity against human MOLT4 cells by MTT assay; format: functional; settings: read-out: LD50 (the source's name)
BALL-1 = experiment: Cytotoxicity against human BALL-1 cells by MTT assay; format: functional; settings: read-out: LD50 (the source's name)
[9] = Cytotoxicity against human NUGC3 cells by MTT assay; format: functional; settings: NUGC-3, read-out: LD50 (the source's name)
Paracentrotus lividus [10] = experiment: Antimitotic activity against sea urichin L embryo model assessed as late gastrula stage by sea urichin embryo assay; format: functional; method in brief: as §1
Paracentrotus lividus [11] = experiment: Induction of mitotic spindle defects in sea urichin L embryo model assessed as complete blocked of spindle assembly at 50 nM by conventional light microscopy

SMILES: CC[N+](CC)(CC)CCOCCOCCOC(=O)[C@]1(C)CCC[C@@]2(C)[C@@H]3CC[C@@]4(C)C[C@]3(CC[C@@H]21)CC4=O.[Br-]
- EC (Paracentrotus lividus [1]): >100 µM
- EC (Paracentrotus lividus [2]): >100 µM
- EC (Paracentrotus lividus [3]): >100 µM
- EC (Paracentrotus lividus [4]): 40 µM

SMILES: C[C@@]12CC[C@@H]3[C@@](CC[C@H]4[C@@]3(C)CCC[C@@]4(C)C(=O)OCCCCCC[P+](c3ccccc3)(c3ccccc3)c3ccccc3)(CC1=O)C2.[Br-]
- EC (Paracentrotus lividus [1]): 2 µM
- EC (Paracentrotus lividus [2]): >4 µM
- EC (Paracentrotus lividus [3]): >4 µM
- EC (Paracentrotus lividus [5]): 1 µM
- Activity (Paracentrotus lividus [6]): Active
- Activity (Paracentrotus lividus [7]): Active

SMILES: C[C@@]12CC[C@@H]3[C@@](CC[C@H]4[C@@]3(C)CCC[C@@]4(C)C(=O)OCCOCCOCCOCCOCC[P+](c3ccccc3)(c3ccccc3)c3ccccc3)(CC1=O)C2.[Br-]
- EC (Paracentrotus lividus [1]): 1 µM
- EC (Paracentrotus lividus [2]): 4 µM
- EC (Paracentrotus lividus [3]): >10 µM
- Activity (Paracentrotus lividus [6]): Active

SMILES: C[C@@]12CC[C@@H]3[C@@](CC[C@H]4[C@@]3(C)CCC[C@@]4(C)C(=O)OCCC[P+](c3ccccc3)(c3ccccc3)c3ccccc3)(CC1=O)C2.[Br-]
- EC (Paracentrotus lividus [1]): 2 µM
- EC (Paracentrotus lividus [2]): >4 µM
- EC (Paracentrotus lividus [3]): >4 µM
- EC (Paracentrotus lividus [5]): 4 µM
- Activity (Paracentrotus lividus [6]): Active

SMILES: C[C@@]12CC[C@@H]3[C@@](CC[C@H]4[C@@]3(C)CCC[C@@]4(C)C(=O)OCCOCCOCCOCC[P+](c3ccccc3)(c3ccccc3)c3ccccc3)(CC1=O)C2.[Br-]
- EC (Paracentrotus lividus [1]): 1 µM
- EC (Paracentrotus lividus [2]): 2 µM
- EC (Paracentrotus lividus [3]): >10 µM
- Activity (Paracentrotus lividus [6]): Active

SMILES: CC(=O)O[C@H]1C(=O)[C@@]2(C)[C@H]([C@H](OC(=O)c3ccccc3)[C@]3(O)C[C@H](OC(=O)[C@H](O)[C@@H](NC(=O)c4ccccc4)c4ccccc4)C(C)=C1C3(C)C)[C@]1(OC(C)=O)CO[C@@H]1C[C@@H]2O [PACLITAXEL]
- EC (Paracentrotus lividus [1]): 0.5 µM
- EC (Paracentrotus lividus [2]): >10 µM
- EC (Paracentrotus lividus [3]): >10 µM
- EC (Paracentrotus lividus [5]): 2 µM

SMILES: C[C@@]12CC[C@@H]3[C@@](CC[C@H]4[C@@]3(C)CCC[C@@]4(C)C(=O)O)(CC1=O)C2 [ISOSTEVIOL]
- EC (Paracentrotus lividus [1]): >4 µM
- EC (Paracentrotus lividus [2]): >4 µM
- EC (Paracentrotus lividus [3]): >4 µM
- Activity (Paracentrotus lividus [8]): Non-toxic
- IC50 (HL-60): 75 µM
- CC50 (MOLT-4): 84 µM
- CC50 (BALL-1): 87 µM
- CC50 [9]: 167 µM

SMILES: C[C@@]12CC[C@@H]3[C@@](CC[C@H]4[C@@]3(C)CCC[C@@]4(C)C(=O)OCCCCCCCC[P+](c3ccccc3)(c3ccccc3)c3ccccc3)(CC1=O)C2.[Br-]
- EC (Paracentrotus lividus [1]): 2 µM
- EC (Paracentrotus lividus [2]): >4 µM
- EC (Paracentrotus lividus [3]): >4 µM
- EC (Paracentrotus lividus [5]): 0.5 µM
- Activity (Paracentrotus lividus [6]): Active

SMILES: COc1cc([C@@H]2c3cc4c(cc3[C@@H](O[C@@H]3O[C@@H]5CO[C@@H](C)O[C@H]5[C@H](O)[C@H]3O)[C@H]3COC(=O)[C@H]23)OCO4)cc(OC)c1O [ETOPOSIDE]
- EC (Paracentrotus lividus [1]): 0.5 µM
- EC (Paracentrotus lividus [2]): >68 µM
- EC (Paracentrotus lividus [3]): >68 µM
- EC (Paracentrotus lividus [5]): 40 µM
- EC (Paracentrotus lividus [4]): 4 µM

SMILES: COC(=O)Nc1nc2cc(C(=O)c3cccs3)ccc2[nH]1 [NOCODAZOLE]
- EC (Paracentrotus lividus [1]): 0.005 µM
- EC (Paracentrotus lividus [2]): 0.1 µM
- EC (Paracentrotus lividus [3]): 0.1 µM
- EC (Paracentrotus lividus [5]): >0.5 µM
- EC (Paracentrotus lividus [10]): 0.02 µM
- Activity (Paracentrotus lividus [11]): Active

SMILES: C[C@@]12CC[C@@H]3[C@@](CC[C@H]4[C@@]3(C)CCC[C@@]4(C)C(=O)OCCOCCOCC[P+](c3ccccc3)(c3ccccc3)c3ccccc3)(CC1=O)C2.[Br-]
- EC (Paracentrotus lividus [1]): 1 µM
- EC (Paracentrotus lividus [2]): 2 µM
- EC (Paracentrotus lividus [3]): >10 µM
- Activity (Paracentrotus lividus [6]): Active

SMILES: CC[N+](CC)(CC)CCOCCOCCOCCOC(=O)[C@]1(C)CCC[C@@]2(C)[C@@H]3CC[C@@]4(C)C[C@]3(CC[C@@H]21)CC4=O.[Br-]
- EC (Paracentrotus lividus [1]): >100 µM
- EC (Paracentrotus lividus [2]): >100 µM
- EC (Paracentrotus lividus [3]): >100 µM
- EC (Paracentrotus lividus [4]): 100 µM
